The text below walks through data of ChEMBL document CHEMBL1641591, “Inhibition of monoamine oxidase by selected C5- and C6-substituted isatin analogues” (Bioorg Med Chem, 2011).

Series [1] has as its target T1, Amine oxidase [flavin-containing] B (Homo sapiens, UniProt P27338).
T1 sequence (P27338 whole entry): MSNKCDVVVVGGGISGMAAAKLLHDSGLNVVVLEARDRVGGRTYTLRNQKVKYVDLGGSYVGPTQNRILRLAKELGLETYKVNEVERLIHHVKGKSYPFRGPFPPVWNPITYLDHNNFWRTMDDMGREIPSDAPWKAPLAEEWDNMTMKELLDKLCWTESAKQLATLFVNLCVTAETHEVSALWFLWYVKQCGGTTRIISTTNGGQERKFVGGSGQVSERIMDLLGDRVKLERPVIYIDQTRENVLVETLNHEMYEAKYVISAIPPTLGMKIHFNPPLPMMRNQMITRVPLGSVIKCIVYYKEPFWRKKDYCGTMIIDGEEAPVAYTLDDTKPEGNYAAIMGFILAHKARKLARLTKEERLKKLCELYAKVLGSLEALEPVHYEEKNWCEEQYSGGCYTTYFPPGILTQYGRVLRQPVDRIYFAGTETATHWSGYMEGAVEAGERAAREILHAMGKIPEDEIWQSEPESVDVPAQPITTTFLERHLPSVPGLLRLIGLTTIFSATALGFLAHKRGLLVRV
The series can be described thus: Inhibition of human recombinant MAOB expressed in insect cells by fluorescence assay. Type of series: cell-based.

The species named for series [2] is Homo sapiens. Briefly: Selectivity ratio of Ki for human recombinant MAOA to Ki for human recombinant MAOB. The procedure, abridged: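 Ki values were obtained from duplicate kynuramine-oxidation IC50 data for insect-cell recombinant human MAO-A and MAO-B by the Cheng–Prusoff equation. […] The ratio is Ki(MAO-A)/Ki(MAO-B).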
Series [3] has as its target T2, Amine oxidase [flavin-containing] A (Homo sapiens, UniProt P21397).
T2 sequence (P21397 whole entry): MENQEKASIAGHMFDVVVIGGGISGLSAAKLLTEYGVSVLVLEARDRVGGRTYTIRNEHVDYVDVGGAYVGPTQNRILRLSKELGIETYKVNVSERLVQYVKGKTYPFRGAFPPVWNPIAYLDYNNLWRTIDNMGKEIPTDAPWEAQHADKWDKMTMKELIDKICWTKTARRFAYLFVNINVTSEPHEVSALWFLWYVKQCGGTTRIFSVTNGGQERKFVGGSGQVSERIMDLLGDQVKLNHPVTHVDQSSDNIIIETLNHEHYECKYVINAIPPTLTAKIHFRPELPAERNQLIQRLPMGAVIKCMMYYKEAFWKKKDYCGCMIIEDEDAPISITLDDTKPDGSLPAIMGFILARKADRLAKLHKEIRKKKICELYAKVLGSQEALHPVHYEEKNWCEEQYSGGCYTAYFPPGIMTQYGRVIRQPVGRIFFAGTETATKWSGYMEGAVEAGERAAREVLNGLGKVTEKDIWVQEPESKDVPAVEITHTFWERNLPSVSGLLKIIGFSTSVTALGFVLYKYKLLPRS
The series can be described thus: Inhibition of human recombinant MAOA expressed in insect cells by fluorescence assay. The procedure, abridged:
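Insect-cell microsomal recombinant human MAO-A (0.0075 mg/mL) in 100 mM potassium phosphate, pH 7.4, made isotonic with KCl, with 45 µM kynuramine. Incubated 20 min at 37 °C and stopped with NaOH. 4-Hydroxyquinoline was read by fluorescence (ex 310/em 400 nm) against a calibration curve.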

The target in series [4] is T1, Amine oxidase [flavin-containing] B. Briefly: Inhibition of human recombinant MAOB expressed in insect cells at 100 uM by fluorescence assay.
For series [5] the target is unchanged. Briefly: Competitive inhibition of human recombinant MAOB expressed in insect cells at 0.125 to 0.5 uM by Lineweaver-Burk plot analysis. The procedure, abridged:
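Recombinant human MAO-B from insect cells (0.015 mg/mL) was run with 15–90 µM kynuramine, without inhibitor and with 0.125, 0.25 or 0.5 µM inhibitor. The assay was otherwise the standard fluorescence procedure. Lineweaver–Burk plots were fitted by linear regression.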

Series [6] shares this target. The series can be described thus: Inhibition of human recombinant MAOB expressed in insect cells at 2.8 uM by fluorescence assay. The conditions noted are these: TDE = time-dependent effect.
Series [7] deals with T2, Amine oxidase [flavin-containing] A. Briefly: Inhibition of human recombinant MAOA expressed in insect cells at 9.76 uM by fluorescence assay. The conditions noted are these: TDE = time-dependent effect. The procedure, abridged: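 Reversibility test: recombinant human MAO-A (0.03 mg/mL) was preincubated 0, 15, 30 or 60 min at 37 °C with 9.76 µM inhibitor in isotonic pH 7.4 phosphate buffer. […] Residual rate was measured by 4-hydroxyquinoline fluorescence, in triplicate, mean ± SD.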

The target is the same in series [8]. Briefly: Competitive inhibition of human recombinant MAOA expressed in insect cells at 2.5 to 10 uM by Lineweaver-Burk plot analysis.
Series [9] has the same target. Briefly: Inhibition of human recombinant MAOA expressed in insect cells at 100 uM by fluorescence assay.

As a reminder, the IC50 is the concentration that inhibits the measured activity by half. For orientation: Ki means a measure of affinity in units of concentration, obtained from inhibition or displacement. Regarding `O=C1Nc2ccc(CCCCc3ccccc3)cc2C1=O`, in series [1], the IC50 is 0.00066 µM and the inhibition constant Ki came out at 0.00028 µM. For the same compound, in series [2], the Ratio Ki stood at 2030. For the same compound, in [3], the IC50 came to 2.19 µM and the Ki came out at 0.577 µM.

Take `Nc1cccc(/C=C/c2ccccc2)c1`: in series [1], the IC50 is 5.74 µM and the Ki came out at 2.47 µM. For the same compound, in [2], the Ratio Ki came to 3.24. Moreover, in series [3], the IC50 was found to be 30.4 µM and the inhibition constant (Ki) worked out at 8.01 µM.

As to `O=C1Nc2cc(-c3ccccc3)ccc2C1=O`, the figures for the IC50 in series [1] and in series [3] were 8.52 µM and 4.64 µM, respectively. In addition, the inhibition constant Ki was 3.67 µM in series [1] and 1.22 µM in series [3]. The Ratio Ki in [2] was found to be 0.333.

As for `Nc1cccc(-c2ccccc2)c1`, the “inhibition (INH)” value in series [4] was “Not Active”. In series [3], the IC50 was 68.6 µM and the Ki came to 18.1 µM.

Turning to `O=C1Nc2ccc(CCc3ccccc3)cc2C1=O`, the “inhibition (INH)” value was “Active” in series [5], “tde” in series [6], “tde” in series [7] and “Active” in series [8]. Moreover, the IC50 in series [1] came to 1.4 µM; in [3] it was 4.88 µM. Also, the results for the inhibition constant (Ki) in [1] and in series [3] were 0.603 µM and 1.29 µM, respectively. For the same compound, the Ratio Ki in series [2] turned out to be 2.13.

Consider `O=C1Nc2ccc(Oc3ccc(Cl)cc3)cc2C1=O`, for which the IC50 in [1] is 0.066 µM; in series [3], 12.2 µM. Moreover, the results for the Ki in series [1] and in series [3] were 0.028 µM and 3.21 µM, respectively. Further, the Ratio Ki in [2] amounted to 113.

With `O=C1Nc2cc(/C=C/c3ccccc3)ccc2C1=O` [(E)-6-STYRYLISATIN], in series [3], the IC50 was determined as 2.72 µM and the Ki amounted to 0.717 µM.

With `O=C1Nc2ccc(OCc3ccccc3)cc2C1=O`, the half-inhibitory concentration (IC50) in series [1] is 0.103 µM; in series [3], 4.62 µM. Besides, the figures for the Ki in series [1] and in series [3] were 0.044 µM and 1.22 µM, respectively. Besides, the Ratio Ki in series [2] worked out at 27.4.

Consider `Nc1ccc(-c2ccccc2)cc1` [BIPHENYL-4-AMINE], for which the “inhibition (INH)” value in series [4] and in series [9] was “Not Active” throughout.

Regarding `Nc1cccc(OCc2ccccc2)c1` [3-(BENZYLOXY)ANILINE], in series [1], the IC50 came to 23.4 µM and the Ki is 10.1 µM. Also, the Ratio Ki in series [2] came to 12.2. For the same compound, in series [3], the half-inhibitory concentration (IC50) amounted to 466 µM and the Ki came to 123 µM.

Regarding `Nc1cccc(Oc2ccccc2)c1` [3-PHENOXYANILINE], the “inhibition (INH)” value in series [9] is recorded as “Not Active”.

As to `Nc1cccc(CCc2ccccc2)c1`, in series [3], the IC50 was 355 µM and the Ki was 93.5 µM.

As to `Cl.Nc1ccc(CCCCc2ccccc2)cc1`, the “inhibition (INH)” value in series [9] is recorded as “Not Active”. For the same compound, in series [1], the IC50 was determined as 5.55 µM and the inhibition constant Ki came out at 2.39 µM.

In the case of `Nc1ccc(Oc2ccccc2)cc1` [4-PHENOXYANILINE], in [1], the 50% inhibitory concentration (IC50) was found to be 303 µM and the inhibitory constant (Ki) was determined as 131 µM. Also, the Ratio Ki in series [2] was found to be 0.185. Moreover, in series [3], the 50% inhibitory concentration (IC50) stood at 91.4 µM and the Ki worked out at 24.1 µM.

Consider `O=C1Nc2cc(OCc3ccccc3)ccc2C1=O`, for which, in [1], the IC50 turned out to be 0.138 µM and the Ki was found to be 0.059 µM. In addition, the Ratio Ki in series [2] was 321. Moreover, in series [3], the IC50 was found to be 72.4 µM and the Ki amounted to 19.1 µM.

Regarding `Nc1ccc(/C=C/c2ccccc2)cc1` [(E)-4-STYRYLANILINE], in series [1], the concentration for half-maximal inhibition (IC50) was determined as 6.34 µM and the Ki is 2.73 µM. Besides, the Ratio Ki in series [2] stood at 2.44. In [3], the 50% inhibitory concentration (IC50) was determined as 25.3 µM and the Ki is 6.67 µM.

With `O=C1Nc2cc(Oc3ccccc3)ccc2C1=O`, in [1], the IC50 turned out to be 9.91 µM and the Ki turned out to be 4.27 µM. In [2], the Ratio Ki turned out to be 3.84. Moreover, in series [3], the IC50 was determined as 62.2 µM and the inhibition constant Ki was determined as 16.4 µM.

Turning to `O=C1Nc2ccc(/C=C/c3ccccc3)cc2C1=O`, in series [1], the IC50 was determined as 0.009 µM and the inhibition constant Ki came out at 0.004 µM. Besides, in [2], the Ratio Ki came to 15.8. Further, in series [3], the IC50 worked out at 0.233 µM and the Ki was determined as 0.061 µM.

Turning to `O=C1Nc2cc(CCc3ccccc3)ccc2C1=O`, the results for the IC50 in series [1] and in series [3] were 9.93 µM and 6.93 µM, respectively. The Ki in series [1] was 4.28 µM; in series [3], 1.83 µM. The Ratio Ki in series [2] was determined as 0.427.

Turning to `Nc1ccc(CCc2ccccc2)cc1`, in [3], the IC50 was found to be 131 µM and the Ki turned out to be 34.5 µM.

On to `Nc1ccc(Oc2ccc(Cl)cc2)cc1`, for which the concentration for half-maximal inhibition (IC50) in series [1] is 16.8 µM; in [3], 29.3 µM. The inhibitory constant (Ki) in series [1] worked out at 7.24 µM; in series [3], 7.72 µM. Further, the Ratio Ki in series [2] came to 1.07.

As to `O=C1Nc2ccc(-c3ccccc3)cc2C1=O`, in series [1], the IC50 came out at 1.19 µM and the Ki came out at 0.513 µM. Moreover, the Ratio Ki in series [2] worked out at 0.289. In series [3], the IC50 came to 0.562 µM and the Ki is 0.148 µM.

On to `Nc1ccc(OCc2ccccc2)cc1` [4-BENZYLOXYANILINE], for which, in series [1], the 50% inhibitory concentration (IC50) stood at 12.8 µM and the Ki is 5.51 µM. The Ratio Ki in series [2] was determined as 9.13. For the same compound, in [3], the concentration for half-maximal inhibition (IC50) was found to be 191 µM and the Ki was 50.3 µM.

For the compound `O=C1Nc2ccc(Oc3ccccc3)cc2C1=O`, the IC50 in series [1] is 1.54 µM; in [3], 9.44 µM. The inhibition constant Ki in [1] was 0.663 µM; in series [3], 2.49 µM. In addition, the Ratio Ki in series [2] amounted to 3.75.
